# Test results published in the RNAGym collection of RNA variant scans (doi:10.1126/science.aae0568).
# Fewer inactive variants are shown than the library holds.
# B1: tRNA (parent)
# chain: GUUCCGUUGGCGUAAUGGUAACGCGUCUCCCUCCUAAGGAGAAGACUGCGGGUUCGAGUCCCGUACGGAACG
# Variants of: B1
# Assay: yeast fitness relative to wild type (ratio to wild type); higher = fitter; tRNA-Arg(CCU), competitive growth, 37 C, YPD
# How it was run: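 Variants of the tRNA-Arg(CCU) gene, chemically synthesised with a 3% per-site mutation rate at 69 sites, were placed at the native genomic locus in Saccharomyces cerevisiae. The pooled strains were competed in YPD at 37°C for 24 hours in six parallel replicates. Gene amplicons from the start population and from each end population were read by 100-nucleotide paired-end sequencing. Darwinian fitness relative to wild type came from changes in genotype frequencies; genotypes needed ≥ 100 starting reads, and estimates < 0.5 were set to 0.5.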
row,Variant,yeast fitness
1,C5A A40U,0.849
2,C5A C29A A70U,≤ 0.5
3,C5A U16G A21C C24U C30A,0.618
4,C5A U8C G10A A21G A45C G56C,≤ 0.5
5,C5A C31A C49U,≤ 0.5
6,C5A G12A G48A C61U,≤ 0.5
7,C5A A69C,0.919
8,C5A A15G G25A,0.583
9,C5A C60U A65C,≤ 0.5
10,C5A C11G G48C G67C,≤ 0.5
11,C5A A21G,0.942
12,C5A C34U U35A C49A U54A,0.661
13,C5A C11U A21G C24A G52A C60A A69G,≤ 0.5
14,C5A C33A G38A A45C G52A U54G G67A,≤ 0.5
15,C5A U7A G25C C46U,≤ 0.5
16,C5A A20C C22A A36C A69C,≤ 0.5
17,C5A C24U G25C C30G G50C G56A C66U,≤ 0.5
18,C5A U13G U32A A42U G52A U54A A69C,≤ 0.5
19,C5A G23C U32G A69U,≤ 0.5
20,C5A C49A G68C,0.536
21,C5A C46U U59C,0.728

row,Variant,yeast fitness
1,C5A U13C C29U C55U G56A,≤ 0.5
2,C5A C24G U26A C29G U32A,0.531
3,C5A C22G,0.862
4,C5A C22U,0.79
5,C5A C11G G51A C62U,≤ 0.5
6,C5A A21C C30G C34U G38C C49U C55U A70C,≤ 0.5
7,C5A C31G C55A,≤ 0.5
8,C5A C24A,0.727
9,C5A C27G C30U U32C A36G A37U G67A,≤ 0.5
10,C5A G41A A57G,0.545
11,C5A A45U C49U,0.64
12,C5A G9C A36U G50A U59G,0.542
13,C5A G58U,0.946
14,C5A G48C G51C U53A,≤ 0.5
15,C5A C46G,0.719
16,C5A C46U,0.997
17,C5A A37G,0.7
18,C5A G25A C29A C30U,0.758
19,C5A A20C A21G A65G C66U,≤ 0.5
20,C5A C27U G39C C49U G58C C62U,≤ 0.5
21,C5A C34G A65C,≤ 0.5

row,Variant,yeast fitness
1,C5A C11U A14U C27U A36U A43G C46U,≤ 0.5
2,C5A A21C C30G C34U G38C C49U,≤ 0.5
3,C5A U7C U32A G52C C55U C66U,≤ 0.5
4,C5A A21C U54G C60U,≤ 0.5
5,C5A G18C U19A C27A C33A C61G A70G,≤ 0.5
6,C5A U13G A14G U32A A42U G52A U54A C60G,≤ 0.5
7,C5A C11G C24A C55U G63C,≤ 0.5
8,C5A U28C,0.784
9,C5A G10U C30U A43C A69C,≤ 0.5
10,C5A C33G C49U C61G A69C,≤ 0.5
11,C5A A65G,0.978
12,C5A G17C A57C,0.551
13,C5A G23C G50C,≤ 0.5
14,C5A U13C G18A C31G C46U,≤ 0.5
15,C5A C11A G17C A43G,≤ 0.5
16,C5A C31U C33U A42C C49U A65C,≤ 0.5
17,C5A A40G C46A,0.773
18,C5A G39C C60G C62A,≤ 0.5
19,C5A A45C C46G G48C U64C,≤ 0.5
20,C5A G51C G63C A65C,≤ 0.5
21,C5A C22A G50C,0.738

row,Variant,yeast fitness
1,C5A G17U A69C A70G,≤ 0.5
2,C5A G23A G39C G41C A70C,≤ 0.5
3,C5A C34U G41C A69G,≤ 0.5
4,C5A C29U A69U,0.632
5,C5A A45C,0.81
6,C5A C27U G39C,≤ 0.5
7,C5A G38C,0.732
8,C5A G38A,0.664
9,C5A C30G C31G U32C,0.598
10,C5A C31A C55A C61A G63A G67U,≤ 0.5
11,C5A C33A,0.67
12,C5A C33U,0.603
13,C5A U16A A43G U59A C61A,≤ 0.5
14,C5A A20U C31G C61U C66U,≤ 0.5
15,C5A G17A A40U,≤ 0.5
16,C5A C31A C55A C61A G63A,0.671
17,C5A C24U U35C C66U,0.549
18,C5A C34G C46U A70U,≤ 0.5
19,C5A U7G A14C U16G A43G U53C C62G,≤ 0.5
20,C5A G39A G44A,0.62
21,C5A C22G C49G,0.563
